Assay type in all cases: functional
In assay [1] the test system is Rattus norvegicus. Nature of the assay: Percent increase in HDL-cholesterol in obese Zucker rats after 2 weeks of treatment at a dose of 10 mg/kg/day. The essentials:
(§1)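 Female Zucker fatty rats [Crl:(Zuc)-faBR], 10–12 weeks, 400–500 g, acclimated 7 days on chow. Compound or vehicle (20% EtOH/80% PEG-200) given by daily oral gavage for 2 weeks, 0–100 mg/kg/day. After a 6 h fast, blood was taken before dosing, at 1 wk and at 2 wk. Serum lipids, NEFA and insulin (ELISA) were measured; glucose by glucometer. HDL/non-HDL-C came from Superose 6 gel-filtration profiles. Values are % change from pretreatment, mean ± SEM.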

For assay [2], the system named is Rattus norvegicus. Briefly: Amount of non-HDL-cholesterol in obese Zucker rats after 1 week of treatment at a dose of 100 mg/kg/day. The essentials:
(§2)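 Female Zucker fatty rats [Crl:(Zuc)-faBR], 10–12 weeks old (400–500 g), dosed once daily by oral gavage in 20% EtOH/80% PEG-200 (dose volume 0.25% of body weight). Rats were fasted 6 h and bled before dosing and at day 7 (orbital plexus), and at day 14 (cardiac puncture). Serum cholesterol fractions came from Superose 6 gel-filtration lipoprotein profiles (% peak area × serum total cholesterol). Values are mean ± SEM.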

Assay [3] relates to Rattus norvegicus. Nature of the assay: Percent increase in non-HDL-cholesterol in obese Zucker rats after 2 weeks of treatment at a dose of 0 mg/kg/day. Summed up:
as §1

For assay [4], the system named is Rattus norvegicus. Briefly: Percent decrease in HDL-cholesterol in obese Zucker rats after 1 week of treatment at a dose of 3 mg/kg/day. Also on record: scale not given: the % may be the effect or the level left. Summed up:
as §1

The test system of assay [5] is Rattus norvegicus. Briefly: Amount of non-HDL-cholesterol in obese Zucker rats at pre-treatment at a dose of 10 mg/kg/day. Summed up:
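Female obese Zucker fatty rats [Crl:(Zuc)-faBR], 10–12 weeks old (400–500 g), on chow. Compound in 20% EtOH/80% PEG-200 (v/v) given by daily oral gavage. After a 6-h fast, serum was taken before dosing and at 7 days (orbital plexus), and at 14 days (cardiac puncture). Lipoprotein cholesterol came from Superose 6HR gel-filtration profiles × serum total cholesterol. Mean ± SEM.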

Assay [6] concerns Rattus norvegicus. Nature of the assay: Percent increase in triglycerides in obese Zucker rats after 1 week of treatment at a dose of 0 mg/kg/day. Summed up: as §1
The test system of assay [7] is Rattus norvegicus. Briefly: Percent decrease in HDL-cholesterol in obese Zucker rats after 2 weeks of treatment at a dose of 0 mg/kg/day. Also on record: scale not given: the % may be the effect or the level left. The essentials:
as §1

Assay [8] concerns Rattus norvegicus. Briefly: Percent decrease in HDL-cholesterol in obese Zucker rats after 2 weeks of treatment at a dose of 3 mg/kg/day. Also on record: scale not given: the % may be the effect or the level left. The essentials: as §1
In assay [9] the test system is Rattus norvegicus. Briefly: Amount of glucose in obese Zucker rats after 1 week of treatment at a dose of 30 mg/kg/day. Summed up: (§3)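 Female Zucker fatty rats [Crl:(Zuc)-faBR], 10–12 weeks old (400–500 g), gavaged daily with vehicle (20% EtOH/80% PEG-200, 0.25% of body weight) or compound. After a 6-h fast, blood glucose was read by glucometer from tail-prick blood of unanesthetized rats before dosing and after 1 and 2 weeks. Values are mean ± SEM.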

Assay [10] deals with Rattus norvegicus. Nature of the assay: Percent increase in triglycerides in obese Zucker rats after 2 weeks of treatment at a dose of 0 mg/kg/day. The essentials:
as §1

Assay [11] has as its system Rattus norvegicus. Briefly: Percent decrease in nonesterified fatty acids in obese Zucker rats after 1 week of treatment at a dose of 30 mg/kg/day. Details: scale not given: the % may be the effect or the level left. The essentials:
as §1

Assay [12] has as its system Rattus norvegicus. Nature of the assay: Percent increase in nonesterified fatty acids in obese Zucker rats after 2 weeks of treatment at a dose of 100 mg/kg/day. The essentials:
as §1

For assay [13], the system named is Rattus norvegicus. Briefly: Percent decrease in nonesterified fatty acids in obese Zucker rats after 1 week of treatment at a dose of 10 mg/kg/day. Details: scale not given: the % may be the effect or the level left. The essentials:
as §1

The subject of assay [14] is Rattus norvegicus. Nature of the assay: Amount of non-HDL-cholesterol in obese Zucker rats after 2 weeks of treatment at a dose of 10 mg/kg/day. Summed up: as §2
The subject of assay [15] is Rattus norvegicus. Nature of the assay: Amount of glucose in obese Zucker rats after 2 weeks of treatment at a dose of 10 mg/kg/day. Summed up: as §3
Assay [16] concerns Rattus norvegicus. Briefly: Percent increase in HDL-cholesterol in obese Zucker rats after 1 week of treatment at a dose of 10 mg/kg/day. The essentials:
as §1

In assay [17] the test system is Rattus norvegicus. Briefly: Amount of triglycerides in obese Zucker rats after 2 weeks of treatment at a dose of 0 mg/kg/day. The essentials: (§4)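 Female Zucker fatty rats [Crl:(Zuc)-faBR], 10–12 weeks old (400–500 g), dosed once daily by oral gavage in 20% EtOH/80% PEG-200 for up to 14 days. After a 6-h fast, serum was taken pre-dose, at day 7 (orbital venous plexus, O2/CO2 anaesthesia) and at day 14 (cardiac puncture), stored at −80 °C, and assayed on a Hitachi 912 automatic analyzer. Mean ± SEM.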

Assay [18] deals with Rattus norvegicus. Nature of the assay: Percent decrease in triglycerides in obese Zucker rats after 1 week of treatment at a dose of 100 mg/kg/day. Details: scale not given: the % may be the effect or the level left. The essentials: as §1
The test system of assay [19] is Rattus norvegicus. Briefly: Amount of nonesterified fatty acids in obese Zucker rats after 1 week of treatment at a dose of 10 mg/kg/day. Summed up: as §4
For assay [20], the system named is Rattus norvegicus. Nature of the assay: Percent increase in HDL-cholesterol in obese Zucker rats after 2 weeks of treatment at a dose of 100 mg/kg/day. Summed up:
as §1

In assay [21] the test system is Rattus norvegicus. Nature of the assay: Amount of HDL-cholesterol in obese Zucker rats at pre-treatment at a dose of 0 mg/kg/day. The essentials:
as §2

For assay [22], the system named is Rattus norvegicus. Briefly: Percent decrease in non-HDL-cholesterol in obese Zucker rats after 1 week of treatment at a dose of 30 mg/kg/day. Also on record: scale not given: the % may be the effect or the level left. Summed up: as §1
Assay [23] has as its system Rattus norvegicus. Nature of the assay: Amount of glucose in obese Zucker rats at pre-treatment at a dose of 30 mg/kg/day. The essentials:
as §3

The subject of assay [24] is Rattus norvegicus. Briefly: Percent decrease in insulin in obese Zucker rats after 2 weeks of treatment at a dose of 0 mg/kg/day. Also on record: scale not given: the % may be the effect or the level left. Summed up:
as §1

The subject of assay [25] is Rattus norvegicus. Nature of the assay: Percent decrease in insulin in obese Zucker rats after 1 week of treatment at a dose of 10 mg/kg/day. Details: scale not given: the % may be the effect or the level left. The essentials: as §1
Assay [26] deals with Rattus norvegicus. Briefly: Percent decrease in nonesterified fatty acids in obese Zucker rats after 2 weeks of treatment at a dose of 100 mg/kg/day. Also on record: scale not given: the % may be the effect or the level left. Summed up: as §1
The subject of assay [27] is Rattus norvegicus. Briefly: Percent decrease in non-HDL-cholesterol in obese Zucker rats after 2 weeks of treatment at a dose of 100 mg/kg/day. Details: scale not given: the % may be the effect or the level left. Summed up: as §1
Assay [28] relates to Rattus norvegicus. Briefly: Percent decrease in non-HDL-cholesterol in obese Zucker rats after 1 week of treatment at a dose of 100 mg/kg/day. Details: scale not given: the % may be the effect or the level left. The essentials:
as §1

For assay [29], the system named is Rattus norvegicus. Nature of the assay: Percent decrease in nonesterified fatty acids in obese Zucker rats after 2 weeks of treatment at a dose of 30 mg/kg/day. Details: scale not given: the % may be the effect or the level left. Summed up:
as §1

The subject of assay [30] is Rattus norvegicus. Briefly: Percent increase in insulin in obese Zucker rats after 2 weeks of treatment at a dose of 30 mg/kg/day. Summed up: as §1
Assay [31] deals with Rattus norvegicus. Nature of the assay: Percent increase in glucose in obese Zucker rats after 2 weeks of treatment at a dose of 3 mg/kg/day. The essentials:
as §1

Assay [32] relates to Rattus norvegicus. Briefly: Percent increase in non-HDL-cholesterol in obese Zucker rats after 2 weeks of treatment at a dose of 10 mg/kg/day. Summed up:
as §1

Assay [33] has as its system Rattus norvegicus. Nature of the assay: Percent decrease in triglycerides in obese Zucker rats after 2 weeks of treatment at a dose of 30 mg/kg/day. Also on record: scale not given: the % may be the effect or the level left. Summed up: as §1
For assay [34], the system named is Rattus norvegicus. Nature of the assay: Percent decrease in nonesterified fatty acids in obese Zucker rats after 2 weeks of treatment at a dose of 3 mg/kg/day. Also on record: scale not given: the % may be the effect or the level left. Summed up: as §1
Assay [35] relates to Rattus norvegicus. Nature of the assay: Percent decrease in nonesterified fatty acids in obese Zucker rats after 2 weeks of treatment at a dose of 10 mg/kg/day. Details: scale not given: the % may be the effect or the level left. The essentials:
as §1

On to `CC(C)(CO)CCCCC(=O)CCCCC(C)(C)CO`, for which the Activity in the assay on Rattus norvegicus [1] was 15%; in the assay with Rattus norvegicus [2], 23 mg/dL; with Rattus norvegicus [3], 20%; in the assay with Rattus norvegicus [4], -10%; in the assay on Rattus norvegicus [5], 25 mg/dL; in the assay with Rattus norvegicus [6], 19%. Also, the Activity in the assay with Rattus norvegicus [7] is -15%; in the assay with Rattus norvegicus [8] it was -19%; in the assay on Rattus norvegicus [9], 112 mg/dL; with Rattus norvegicus [10], 18%; in the assay on Rattus norvegicus [11], -21%; with Rattus norvegicus [12], -33%. In addition, the Activity is -18% in the assay with Rattus norvegicus [13], 25 mg/dL in the assay with Rattus norvegicus [14], 110 mg/dL in the assay with Rattus norvegicus [15] and 13% in the assay with Rattus norvegicus [16].
For `CC(C)(CCCCC(=O)CCCCC(C)(C)C(=O)O)C(=O)O`, the Activity was 18 mg/dL in the assay on Rattus norvegicus [2]; 1140 mg/dL in the assay with Rattus norvegicus [17]; -60% in the assay with Rattus norvegicus [18]; 0.92 mg/dL in the assay on Rattus norvegicus [19]; 79% in the assay on Rattus norvegicus [20]; 40 mg/dL with Rattus norvegicus [5]. For the same compound, the Activity is 39 mg/dL in the assay with Rattus norvegicus [21]; -23% in the assay on Rattus norvegicus [22]; 103 mg/dL in the assay on Rattus norvegicus [23]; -31% with Rattus norvegicus [24]; -27% in the assay on Rattus norvegicus [25]; -45% with Rattus norvegicus [26]. In addition, the Activity in the assay on Rattus norvegicus [9] is 115 mg/dL; with Rattus norvegicus [27], -29%; in the assay on Rattus norvegicus [11], -29%; with Rattus norvegicus [28], -42%; in the assay on Rattus norvegicus [14], 27 mg/dL; with Rattus norvegicus [15], 113 mg/dL.
Consider `CC(C)(CCCCCC(=O)CCCCCC(C)(C)C(=O)O)C(=O)O`, for which the Activity is reported as -49% with Rattus norvegicus [29]; 60% with Rattus norvegicus [1]; 40% with Rattus norvegicus [3]; -21% in the assay with Rattus norvegicus [30]; 18% in the assay on Rattus norvegicus [6]; 8% with Rattus norvegicus [31]. Also, the Activity in the assay with Rattus norvegicus [7] was -9%; with Rattus norvegicus [32], 55%; in the assay on Rattus norvegicus [22], -48%; in the assay with Rattus norvegicus [26], -52%; in the assay with Rattus norvegicus [27], -88%; with Rattus norvegicus [10], 25%. The Activity in the assay with Rattus norvegicus [33] is -52%; in the assay on Rattus norvegicus [34] it was -23%; with Rattus norvegicus [13], -17%; in the assay on Rattus norvegicus [35], -21%; with Rattus norvegicus [16] it was 58%.

Source of the values: ChEMBL document CHEMBL1137992, “Long hydrocarbon chain keto diols and diacids that favorably alter lipid disorders in vivo” (J Med Chem, 2004).
